{"source": "paper PMC2943143", "about": "(Biochemical pharmacology, 2010)", "key": {"del-2 pol λ (245–575)": {"target": "del-2 pol λ (245–575) (Homo sapiens, UniProt Q9UGP5)", "sequence (Q9UGP5 245-575)": "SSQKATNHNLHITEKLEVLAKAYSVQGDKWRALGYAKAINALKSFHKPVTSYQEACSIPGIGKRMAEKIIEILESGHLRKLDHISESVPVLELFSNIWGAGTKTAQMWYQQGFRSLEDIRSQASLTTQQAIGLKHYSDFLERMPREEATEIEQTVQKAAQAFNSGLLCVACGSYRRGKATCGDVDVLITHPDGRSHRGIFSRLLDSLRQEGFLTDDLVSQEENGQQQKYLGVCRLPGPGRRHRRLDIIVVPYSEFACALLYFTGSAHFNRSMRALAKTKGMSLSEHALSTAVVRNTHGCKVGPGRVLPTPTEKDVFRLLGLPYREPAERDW", "assay": "Pol assay, del-2 pol λ mutant", "type": "biochemical", "procedure,_shortened": "(§1)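 Test compound was dissolved in DMSO and sonicated 30 s. It was preincubated with enzyme (0.05 unit final) in 50 mM Tris-HCl pH 7.5, 1 mM DTT, 50% glycerol and 0.1 mM EDTA at 0 °C for 10 min. This was added to each enzyme's standard reaction mix with poly(dA)/oligo(dT)18 (A/T = 2/1) template-primer and dTTP substrate, then incubated at 37 °C for 60 min. Activity is given as % of inhibitor-free control.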"}, "[1]": {"target": "HIV reverse transcriptase", "settings": "read-out: IC50, HIV reverse transcriptase; cited from earlier work"}, "human pol δ": {"target": "human pol δ (Homo sapiens, UniProt P28340)", "sequence (P28340 whole entry)": "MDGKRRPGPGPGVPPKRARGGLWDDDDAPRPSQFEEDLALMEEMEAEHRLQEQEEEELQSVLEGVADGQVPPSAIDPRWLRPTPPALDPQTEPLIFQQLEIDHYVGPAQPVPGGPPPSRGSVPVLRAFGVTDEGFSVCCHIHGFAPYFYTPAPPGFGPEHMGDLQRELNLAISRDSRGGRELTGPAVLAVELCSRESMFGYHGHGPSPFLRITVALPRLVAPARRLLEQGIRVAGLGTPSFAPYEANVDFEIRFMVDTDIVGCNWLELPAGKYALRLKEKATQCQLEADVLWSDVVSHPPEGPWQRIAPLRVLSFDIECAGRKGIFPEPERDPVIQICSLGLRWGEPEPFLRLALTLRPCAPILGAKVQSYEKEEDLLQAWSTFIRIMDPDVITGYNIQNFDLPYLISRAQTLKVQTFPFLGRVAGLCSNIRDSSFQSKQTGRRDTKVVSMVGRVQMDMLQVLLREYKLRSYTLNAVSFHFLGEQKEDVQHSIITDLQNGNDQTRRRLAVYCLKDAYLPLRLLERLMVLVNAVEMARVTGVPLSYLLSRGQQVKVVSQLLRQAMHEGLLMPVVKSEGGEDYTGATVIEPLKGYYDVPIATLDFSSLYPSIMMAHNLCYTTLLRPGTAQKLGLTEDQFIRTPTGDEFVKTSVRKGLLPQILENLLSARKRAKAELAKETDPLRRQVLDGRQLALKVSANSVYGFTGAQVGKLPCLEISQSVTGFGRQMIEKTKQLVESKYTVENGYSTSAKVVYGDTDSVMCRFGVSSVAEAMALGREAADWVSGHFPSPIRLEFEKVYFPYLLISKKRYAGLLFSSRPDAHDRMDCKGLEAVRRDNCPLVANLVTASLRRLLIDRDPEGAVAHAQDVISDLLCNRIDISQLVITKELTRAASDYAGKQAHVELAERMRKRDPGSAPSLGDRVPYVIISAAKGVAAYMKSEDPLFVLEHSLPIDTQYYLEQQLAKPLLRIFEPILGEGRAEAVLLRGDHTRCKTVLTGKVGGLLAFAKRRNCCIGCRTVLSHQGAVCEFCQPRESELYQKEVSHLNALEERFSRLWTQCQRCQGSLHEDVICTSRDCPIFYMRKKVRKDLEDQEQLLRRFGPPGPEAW", "assay": "Pol assay, human pol δ", "type": "biochemical", "procedure,_shortened": "as §1"}, "Neutral endopeptidase": {"target": "Neutral endopeptidase", "settings": "read-out: IC50, Neutral endopeptidase; cited from earlier work"}, "calf pol α": {"target": "T1, calf pol α (Bos taurus, UniProt A0AAA9TD94)", "T1 sequence (A0AAA9TD94 1-1441)": "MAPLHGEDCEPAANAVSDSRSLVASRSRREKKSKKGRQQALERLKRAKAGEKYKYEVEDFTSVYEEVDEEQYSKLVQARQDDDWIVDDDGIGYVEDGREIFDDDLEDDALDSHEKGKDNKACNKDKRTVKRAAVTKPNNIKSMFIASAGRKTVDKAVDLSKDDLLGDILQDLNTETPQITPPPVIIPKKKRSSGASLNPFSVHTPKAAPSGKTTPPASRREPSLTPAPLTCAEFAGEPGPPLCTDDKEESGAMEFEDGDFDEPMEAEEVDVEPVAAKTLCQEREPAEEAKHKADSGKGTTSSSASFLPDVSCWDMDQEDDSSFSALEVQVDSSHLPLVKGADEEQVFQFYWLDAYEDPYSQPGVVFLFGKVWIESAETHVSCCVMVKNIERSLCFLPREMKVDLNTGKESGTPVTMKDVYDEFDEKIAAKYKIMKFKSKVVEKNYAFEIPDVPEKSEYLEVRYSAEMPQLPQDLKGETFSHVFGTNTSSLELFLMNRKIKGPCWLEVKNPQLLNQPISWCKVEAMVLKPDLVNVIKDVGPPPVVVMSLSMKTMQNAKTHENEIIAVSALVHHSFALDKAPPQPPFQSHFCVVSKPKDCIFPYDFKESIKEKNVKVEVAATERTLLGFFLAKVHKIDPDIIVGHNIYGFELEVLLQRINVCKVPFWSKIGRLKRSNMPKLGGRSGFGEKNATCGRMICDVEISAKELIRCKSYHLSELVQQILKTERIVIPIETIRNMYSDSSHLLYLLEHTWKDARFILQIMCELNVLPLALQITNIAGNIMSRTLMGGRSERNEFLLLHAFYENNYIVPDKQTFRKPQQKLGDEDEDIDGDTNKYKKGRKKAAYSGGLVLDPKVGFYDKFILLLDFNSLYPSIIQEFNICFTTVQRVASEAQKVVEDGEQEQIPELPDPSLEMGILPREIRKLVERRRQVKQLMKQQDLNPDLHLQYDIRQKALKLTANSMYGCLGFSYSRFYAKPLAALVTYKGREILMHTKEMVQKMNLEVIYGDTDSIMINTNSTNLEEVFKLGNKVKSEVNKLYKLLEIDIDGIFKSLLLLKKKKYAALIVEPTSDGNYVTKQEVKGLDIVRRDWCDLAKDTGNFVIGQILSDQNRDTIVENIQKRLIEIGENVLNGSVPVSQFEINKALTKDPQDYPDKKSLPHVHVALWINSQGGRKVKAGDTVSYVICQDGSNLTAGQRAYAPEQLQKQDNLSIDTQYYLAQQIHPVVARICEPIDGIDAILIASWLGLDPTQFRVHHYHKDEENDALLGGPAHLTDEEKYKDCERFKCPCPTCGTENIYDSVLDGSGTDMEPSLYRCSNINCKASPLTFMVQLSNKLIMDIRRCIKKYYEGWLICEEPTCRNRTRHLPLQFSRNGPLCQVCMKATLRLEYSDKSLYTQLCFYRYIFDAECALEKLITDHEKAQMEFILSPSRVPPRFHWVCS", "assay": "Pol assay, calf pol α", "type": "biochemical", "settings": "for Ki: pol α, Dixon plot", "procedure,_shortened": "as §1"}, "isolated nuclei": {"test_system": "isolated nuclei", "settings": "cited from earlier work"}, "bovine DNase I": {"target": "bovine DNase I (Bos taurus, UniProt P00639)", "sequence (P00639 23-282)": "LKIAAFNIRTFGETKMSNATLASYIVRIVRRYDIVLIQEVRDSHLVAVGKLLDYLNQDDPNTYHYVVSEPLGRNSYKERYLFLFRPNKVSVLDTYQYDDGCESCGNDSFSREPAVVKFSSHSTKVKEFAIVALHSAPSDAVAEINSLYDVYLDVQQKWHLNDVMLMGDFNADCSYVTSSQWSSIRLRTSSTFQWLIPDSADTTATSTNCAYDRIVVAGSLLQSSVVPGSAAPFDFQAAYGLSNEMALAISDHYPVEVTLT", "assay": "DNase I assay", "type": "biochemical", "settings": "highest tested concentration 1 μM, supplemental Fig. S1B", "procedure,_shortened": "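Topoisomerases I and II were purified from human placenta, and DNase I came from bovine pancreas. Each activity was measured in a standard assay following the supplier's specifications.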"}, "rice pol λ": {"target": "rice pol λ (Oryza sativa subsp. japonica, UniProt Q67VC8)", "sequence (Q67VC8 whole entry)": "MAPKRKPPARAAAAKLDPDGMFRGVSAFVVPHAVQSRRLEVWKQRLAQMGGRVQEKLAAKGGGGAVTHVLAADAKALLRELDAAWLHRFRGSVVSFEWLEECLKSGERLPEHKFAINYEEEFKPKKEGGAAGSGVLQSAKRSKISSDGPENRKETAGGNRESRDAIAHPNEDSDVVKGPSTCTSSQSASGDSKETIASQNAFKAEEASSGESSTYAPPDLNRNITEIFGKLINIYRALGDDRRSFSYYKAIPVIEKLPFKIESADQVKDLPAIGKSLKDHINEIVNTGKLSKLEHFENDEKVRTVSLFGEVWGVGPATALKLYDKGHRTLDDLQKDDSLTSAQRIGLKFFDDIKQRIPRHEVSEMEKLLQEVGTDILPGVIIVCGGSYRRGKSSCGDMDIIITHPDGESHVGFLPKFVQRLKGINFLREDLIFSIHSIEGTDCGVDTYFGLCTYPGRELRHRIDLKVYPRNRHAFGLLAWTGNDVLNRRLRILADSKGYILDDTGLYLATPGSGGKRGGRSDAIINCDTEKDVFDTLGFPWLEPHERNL", "assay": "Pol assay, rice pol λ", "type": "biochemical", "settings": "supplemental Fig. S1A", "procedure,_shortened": "as §1"}, "human pol η": {"target": "human pol η (Homo sapiens, UniProt Q9Y253)", "sequence (Q9Y253 whole entry)": "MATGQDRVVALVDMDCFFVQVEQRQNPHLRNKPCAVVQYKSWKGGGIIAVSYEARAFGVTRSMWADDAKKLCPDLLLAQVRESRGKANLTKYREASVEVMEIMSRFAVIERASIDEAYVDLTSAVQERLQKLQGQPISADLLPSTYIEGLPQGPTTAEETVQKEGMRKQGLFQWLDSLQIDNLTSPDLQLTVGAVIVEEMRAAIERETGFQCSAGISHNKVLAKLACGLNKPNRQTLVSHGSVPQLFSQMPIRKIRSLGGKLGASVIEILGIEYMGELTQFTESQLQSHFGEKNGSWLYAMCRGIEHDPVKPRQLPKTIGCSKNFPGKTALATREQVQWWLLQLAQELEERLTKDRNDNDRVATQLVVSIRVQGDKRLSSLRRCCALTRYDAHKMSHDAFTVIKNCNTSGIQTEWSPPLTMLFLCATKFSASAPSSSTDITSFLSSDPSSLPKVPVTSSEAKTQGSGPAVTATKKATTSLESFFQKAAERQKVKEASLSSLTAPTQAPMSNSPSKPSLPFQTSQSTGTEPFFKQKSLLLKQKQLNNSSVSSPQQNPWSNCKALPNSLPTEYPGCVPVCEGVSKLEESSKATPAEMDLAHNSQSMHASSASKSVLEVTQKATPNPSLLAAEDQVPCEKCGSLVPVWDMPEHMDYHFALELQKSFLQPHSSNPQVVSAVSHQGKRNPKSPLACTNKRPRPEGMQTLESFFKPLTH", "assay": "Pol assay, human pol η", "type": "biochemical", "procedure,_shortened": "as §1"}, "cauliflower pol α": {"test_system": "cauliflower pol α", "assay": "Pol assay, cauliflower pol α", "type": "biochemical", "settings": "supplemental Fig. S1A", "procedure,_shortened": "as §1"}, "T4 pol": {"target": "T4 pol (Enterobacteria phage T4, UniProt P04415)", "sequence (P04415 whole entry)": "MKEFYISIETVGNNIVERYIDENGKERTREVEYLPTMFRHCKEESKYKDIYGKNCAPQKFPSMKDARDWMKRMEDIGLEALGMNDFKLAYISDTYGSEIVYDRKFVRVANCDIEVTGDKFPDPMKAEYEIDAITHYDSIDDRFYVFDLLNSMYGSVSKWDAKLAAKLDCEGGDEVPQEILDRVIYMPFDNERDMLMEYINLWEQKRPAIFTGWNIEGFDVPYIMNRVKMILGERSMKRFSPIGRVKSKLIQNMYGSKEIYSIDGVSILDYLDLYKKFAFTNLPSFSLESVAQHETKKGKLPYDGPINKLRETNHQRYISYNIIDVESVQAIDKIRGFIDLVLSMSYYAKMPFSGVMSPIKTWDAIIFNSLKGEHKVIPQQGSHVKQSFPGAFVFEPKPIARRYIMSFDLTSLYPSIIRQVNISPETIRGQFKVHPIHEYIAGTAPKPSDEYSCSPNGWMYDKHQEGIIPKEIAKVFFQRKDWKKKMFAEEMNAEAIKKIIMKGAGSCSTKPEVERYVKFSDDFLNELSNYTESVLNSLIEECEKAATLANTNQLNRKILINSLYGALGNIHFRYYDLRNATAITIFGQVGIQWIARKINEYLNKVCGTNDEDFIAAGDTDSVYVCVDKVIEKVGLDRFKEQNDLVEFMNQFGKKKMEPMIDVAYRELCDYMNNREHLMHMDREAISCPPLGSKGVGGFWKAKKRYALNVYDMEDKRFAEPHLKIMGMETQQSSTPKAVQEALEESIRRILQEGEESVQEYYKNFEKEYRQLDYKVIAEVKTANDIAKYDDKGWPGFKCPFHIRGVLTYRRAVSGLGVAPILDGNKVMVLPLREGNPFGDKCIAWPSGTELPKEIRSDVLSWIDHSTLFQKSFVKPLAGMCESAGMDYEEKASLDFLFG", "assay": "Pol assay, T4 pol", "type": "biochemical", "settings": "supplemental Fig. S1A", "procedure,_shortened": "as §1"}}, "note": "Values joined by “and” are separate entries in the source; they are usually repeats but may differ in a detail not shown here. Equal entries are not always repeated.", "data": [{"smiles": "O=C(OC[C@H]1O[C@@H](OC(=O)c2cc(O)c(O)c(O)c2)[C@H](OC(=O)c2cc(O)c(O)c(O)c2)[C@@H](OC(=O)c2cc(O)c(O)c(O)c2)[C@@H]1OC(=O)c1cc(O)c(O)c(O)c1)c1cc(O)c(O)c(O)c1", "note": "[PGG, 1,2,3,4,6-penta-O-galloyl-β-D-glucose]", "values": [{"measurement": "IC50", "setting": "del-2 pol λ (245–575)", "result": 117, "unit": "nM"}, {"measurement": "IC50", "setting": "[1]", "result": "> 100", "unit": "µM"}, {"measurement": "effect on pol δ activity", "setting": "human pol δ; 100 and 1,000 nM PGG, Fig. 1C", "result": "significantly inhibit"}, {"measurement": "IC50", "setting": "human pol δ; IC50, pol δ, range stated for replicative pols (α, δ and ε) together", "result": "< 100 nM and 13 to 66 nM"}, {"measurement": "IC50", "setting": "Neutral endopeptidase", "result": 12.5, "unit": "µM"}, {"measurement": "apparent Vmax of pol α, DNA template-primer, decreased to", "setting": "calf pol α; 5 nM PGG", "result": 32.2, "unit": "%"}, {"measurement": "apparent Vmax of pol α, DNA template-primer, decreased to", "setting": "calf pol α; 10 nM PGG", "result": 18.9, "unit": "%"}, {"measurement": "apparent Vmax of pol α, DNA template-primer, decreased to", "setting": "calf pol α; 15 nM PGG", "result": 13.6, "unit": "%"}, {"measurement": "apparent Vmax of pol α for the dNTP substrate", "setting": "calf pol α; 15 nM PGG (29.2 without PGG)", "result": 3.77, "unit": "pmol/h"}, {"measurement": "effect on pol α activity", "setting": "calf pol α; 100 and 1,000 nM PGG, Fig. 1C", "result": "significantly inhibit"}, {"measurement": "IC50", "setting": "calf pol α; IC50, pol α, poly(dA)/oligo(dT)18 and dTTP, 0.05 unit enzyme", "result": 13, "unit": "nM"}, {"measurement": "Ki", "setting": "calf pol α; for the DNA template-primer", "result": 2.5, "unit": "nM"}, {"measurement": "Ki", "setting": "calf pol α; for the dNTP substrate", "result": 2.2, "unit": "nM"}, {"measurement": "Mode of Inhibition, pol α, DNA template-primer", "setting": "calf pol α; Lineweaver-Burk plots", "result": "Non-competitive for DNA template-primer"}, {"measurement": "Mode of Inhibition, pol α, dNTP", "setting": "calf pol α; Lineweaver-Burk plots", "result": "Non-competitive for dNTP"}, {"measurement": "effect of 0.05% NP-40 on the inhibitory effect on pol α", "setting": "calf pol α; PGG 10 and 100 nM, supplemental Table S1", "result": "not reversed"}, {"measurement": "effect of poly(rC) or BSA on the inhibitory effect on pol α", "setting": "calf pol α; poly(rC) 50 μM, BSA 200 μg/ml", "result": "neither poly(rC) nor BSA influenced"}, {"measurement": "inhibition of DNA replicative synthesis compared with aphidocolin", "setting": "isolated nuclei", "result": "superior efficacy"}, {"measurement": "effect on bovine DNase I activity", "setting": "bovine DNase I", "result": "did not suppress"}, {"measurement": "effect on rice pol λ activity", "setting": "rice pol λ", "result": "not influenced"}, {"measurement": "IC50", "setting": "human pol η", "result": "30 to 45", "unit": "nM"}, {"measurement": "effect on pol η activity", "setting": "human pol η; 100 and 1,000 nM PGG, Fig. 1C", "result": "significantly inhibit"}, {"measurement": "effect on cauliflower pol α activity", "setting": "cauliflower pol α", "result": "not influenced"}, {"measurement": "effect on T4 pol activity", "setting": "T4 pol", "result": "not influenced"}]}]}
